Measurements taken from ChEMBL document CHEMBL1141640, “Cyclic guanidines as dual 5-HT5A/5-HT7 receptor ligands: optimising brain penetration” (Bioorg Med Chem Lett, 2008).

Legend:
[1] = Dissociation constant, pKa of the compound; assay type: physicochemical
[2] = Distribution coefficient, log D of the compound; assay type: physicochemical; settings: octanol/water
How it was run: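 Lipophilicity reported as log D at pH 7.4 (log D7.4), measured alongside the guanidine pKa.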

[3] = target: 5-hydroxytryptamine receptor 5A (Homo sapiens, UniProt P47898); assay: Binding affinity to human 5HT5A receptor; settings: read-out: Ki
Sequence of 5-hydroxytryptamine receptor 5A (Homo sapiens, UniProt P47898) (P47898 whole entry): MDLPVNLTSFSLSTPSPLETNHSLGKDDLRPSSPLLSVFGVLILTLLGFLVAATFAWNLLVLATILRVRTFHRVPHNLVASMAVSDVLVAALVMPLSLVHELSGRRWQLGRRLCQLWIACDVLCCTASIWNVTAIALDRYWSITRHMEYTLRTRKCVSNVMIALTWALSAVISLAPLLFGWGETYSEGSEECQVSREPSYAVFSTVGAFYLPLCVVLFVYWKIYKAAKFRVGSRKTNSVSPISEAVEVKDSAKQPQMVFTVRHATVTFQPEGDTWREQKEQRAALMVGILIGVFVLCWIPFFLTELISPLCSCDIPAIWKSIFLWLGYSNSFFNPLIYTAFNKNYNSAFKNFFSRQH

[4] = target: T1, 5-hydroxytryptamine receptor 1A (Homo sapiens, UniProt P08908); assay: Binding affinity to 5HT1A receptor
T1 sequence (P08908 whole entry): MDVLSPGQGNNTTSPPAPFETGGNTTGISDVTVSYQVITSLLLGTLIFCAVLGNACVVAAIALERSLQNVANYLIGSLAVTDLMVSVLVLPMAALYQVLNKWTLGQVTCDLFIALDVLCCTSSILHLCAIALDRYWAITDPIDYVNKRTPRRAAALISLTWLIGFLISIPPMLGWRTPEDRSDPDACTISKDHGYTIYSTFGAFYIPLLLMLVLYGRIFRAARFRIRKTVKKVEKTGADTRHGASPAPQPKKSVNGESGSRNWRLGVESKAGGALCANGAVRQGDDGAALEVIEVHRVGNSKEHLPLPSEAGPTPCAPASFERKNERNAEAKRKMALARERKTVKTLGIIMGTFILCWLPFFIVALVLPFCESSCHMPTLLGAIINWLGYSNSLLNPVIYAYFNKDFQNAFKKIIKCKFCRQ

[5] = target: 5-hydroxytryptamine receptor 7 (Homo sapiens, UniProt P34969); assay: Binding affinity to human 5HT7 receptor
Sequence of 5-hydroxytryptamine receptor 7 (P34969 whole entry): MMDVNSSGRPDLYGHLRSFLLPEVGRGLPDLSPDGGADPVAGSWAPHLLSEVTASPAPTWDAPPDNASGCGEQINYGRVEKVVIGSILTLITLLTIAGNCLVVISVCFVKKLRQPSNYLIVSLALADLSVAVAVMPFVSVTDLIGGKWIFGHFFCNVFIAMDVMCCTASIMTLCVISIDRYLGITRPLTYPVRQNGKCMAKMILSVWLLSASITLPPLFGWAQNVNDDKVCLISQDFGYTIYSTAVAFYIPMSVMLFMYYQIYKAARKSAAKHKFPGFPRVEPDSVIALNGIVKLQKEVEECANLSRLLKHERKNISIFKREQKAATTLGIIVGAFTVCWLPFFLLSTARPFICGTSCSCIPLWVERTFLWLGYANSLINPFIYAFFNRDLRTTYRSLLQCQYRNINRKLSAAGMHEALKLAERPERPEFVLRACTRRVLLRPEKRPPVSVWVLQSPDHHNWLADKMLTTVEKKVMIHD

[6] = Selectivity for human 5HT5A receptor over 5HT6 receptor
[7] = target: T2, 5-hydroxytryptamine receptor 1D (Homo sapiens, UniProt P28221); assay: Binding affinity to 5HT1D receptor
T2 sequence (P28221 whole entry): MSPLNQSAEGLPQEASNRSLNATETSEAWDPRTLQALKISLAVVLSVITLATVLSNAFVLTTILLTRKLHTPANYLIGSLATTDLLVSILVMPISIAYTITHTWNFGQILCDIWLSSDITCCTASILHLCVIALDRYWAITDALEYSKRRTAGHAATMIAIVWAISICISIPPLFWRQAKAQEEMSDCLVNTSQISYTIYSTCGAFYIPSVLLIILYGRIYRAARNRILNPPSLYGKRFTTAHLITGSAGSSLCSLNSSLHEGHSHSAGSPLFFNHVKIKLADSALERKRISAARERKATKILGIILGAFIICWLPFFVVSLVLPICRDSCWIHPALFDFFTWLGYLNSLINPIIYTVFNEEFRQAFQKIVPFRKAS

[8] = Selectivity for human 5HT5A receptor over 5HT3 receptor
[9] = target: T3, 5-hydroxytryptamine receptor 2C (Homo sapiens, UniProt P28335); assay: Binding affinity to 5HT2C receptor
T3 sequence (P28335 whole entry): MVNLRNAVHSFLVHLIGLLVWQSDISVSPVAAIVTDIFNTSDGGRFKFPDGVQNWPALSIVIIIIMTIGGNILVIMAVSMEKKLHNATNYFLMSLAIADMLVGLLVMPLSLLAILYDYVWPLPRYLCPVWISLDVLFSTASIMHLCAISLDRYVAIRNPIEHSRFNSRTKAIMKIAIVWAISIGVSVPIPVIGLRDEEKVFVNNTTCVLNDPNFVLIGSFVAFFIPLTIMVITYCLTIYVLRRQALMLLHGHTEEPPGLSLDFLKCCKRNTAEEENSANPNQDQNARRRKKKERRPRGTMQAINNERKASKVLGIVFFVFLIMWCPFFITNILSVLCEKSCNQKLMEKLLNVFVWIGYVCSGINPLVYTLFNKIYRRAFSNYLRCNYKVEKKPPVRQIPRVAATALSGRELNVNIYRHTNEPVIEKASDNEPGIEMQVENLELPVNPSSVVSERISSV

[10] = Selectivity for human 5HT5A receptor over 5HT2A receptor
[11] = target: T1, 5-hydroxytryptamine receptor 1A; assay: Binding affinity to human 5HT1A receptor
[12] = target: 5-hydroxytryptamine receptor 5A (Rattus norvegicus, UniProt P35364); assay: Binding affinity to rat 5HT5A receptor
Sequence of 5-hydroxytryptamine receptor 5A (Rattus norvegicus, UniProt P35364) (P35364 whole entry): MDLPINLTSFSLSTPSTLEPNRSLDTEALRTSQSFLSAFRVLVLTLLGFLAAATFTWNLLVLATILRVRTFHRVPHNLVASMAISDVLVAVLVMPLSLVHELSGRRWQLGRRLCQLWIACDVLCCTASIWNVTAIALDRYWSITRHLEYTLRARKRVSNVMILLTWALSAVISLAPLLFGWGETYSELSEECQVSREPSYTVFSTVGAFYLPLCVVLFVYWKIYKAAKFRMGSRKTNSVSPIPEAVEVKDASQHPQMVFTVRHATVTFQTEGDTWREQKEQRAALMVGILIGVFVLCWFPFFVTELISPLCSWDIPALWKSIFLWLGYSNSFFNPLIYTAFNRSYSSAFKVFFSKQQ

[13] = target: T2, 5-hydroxytryptamine receptor 1D; assay: Binding affinity to human 5HT1D receptor
[14] = target: 5-hydroxytryptamine receptor 2A (Homo sapiens, UniProt P28223); assay: Binding affinity to human 5HT2A receptor
Sequence of 5-hydroxytryptamine receptor 2A (P28223 whole entry): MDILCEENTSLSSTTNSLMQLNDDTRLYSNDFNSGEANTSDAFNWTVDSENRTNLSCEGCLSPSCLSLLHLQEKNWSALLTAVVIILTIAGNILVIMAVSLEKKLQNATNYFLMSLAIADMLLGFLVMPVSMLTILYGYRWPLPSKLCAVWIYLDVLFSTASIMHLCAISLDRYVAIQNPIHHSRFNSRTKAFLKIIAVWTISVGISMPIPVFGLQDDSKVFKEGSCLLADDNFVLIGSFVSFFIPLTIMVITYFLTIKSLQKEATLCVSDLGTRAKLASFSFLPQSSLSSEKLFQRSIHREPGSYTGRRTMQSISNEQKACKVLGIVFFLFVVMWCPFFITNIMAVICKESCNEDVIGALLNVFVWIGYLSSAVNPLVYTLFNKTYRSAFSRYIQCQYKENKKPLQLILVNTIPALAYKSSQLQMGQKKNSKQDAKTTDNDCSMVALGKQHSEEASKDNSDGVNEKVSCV

[15] = target: T3, 5-hydroxytryptamine receptor 2C; assay: Binding affinity to human 5HT2C receptor
[16] = target: 5-hydroxytryptamine receptor 6 (Homo sapiens, UniProt P50406); assay: Binding affinity to human 5HT6 receptor
Sequence of 5-hydroxytryptamine receptor 6 (P50406 whole entry): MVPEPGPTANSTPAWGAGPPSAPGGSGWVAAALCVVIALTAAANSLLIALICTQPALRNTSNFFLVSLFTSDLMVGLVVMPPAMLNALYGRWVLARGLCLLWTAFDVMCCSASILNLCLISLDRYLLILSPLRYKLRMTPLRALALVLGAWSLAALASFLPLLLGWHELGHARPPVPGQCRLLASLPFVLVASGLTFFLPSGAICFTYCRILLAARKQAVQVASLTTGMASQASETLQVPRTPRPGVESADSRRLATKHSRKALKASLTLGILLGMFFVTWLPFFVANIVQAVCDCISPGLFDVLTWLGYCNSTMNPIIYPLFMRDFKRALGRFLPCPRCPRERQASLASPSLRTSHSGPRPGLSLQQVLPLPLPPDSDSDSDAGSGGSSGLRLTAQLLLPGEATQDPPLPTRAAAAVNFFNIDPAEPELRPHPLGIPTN

[17] = target: T4, 5-hydroxytryptamine receptor 3A (Homo sapiens, UniProt P46098); assay: Binding affinity to human 5HT3 receptor
T4 sequence (P46098 whole entry): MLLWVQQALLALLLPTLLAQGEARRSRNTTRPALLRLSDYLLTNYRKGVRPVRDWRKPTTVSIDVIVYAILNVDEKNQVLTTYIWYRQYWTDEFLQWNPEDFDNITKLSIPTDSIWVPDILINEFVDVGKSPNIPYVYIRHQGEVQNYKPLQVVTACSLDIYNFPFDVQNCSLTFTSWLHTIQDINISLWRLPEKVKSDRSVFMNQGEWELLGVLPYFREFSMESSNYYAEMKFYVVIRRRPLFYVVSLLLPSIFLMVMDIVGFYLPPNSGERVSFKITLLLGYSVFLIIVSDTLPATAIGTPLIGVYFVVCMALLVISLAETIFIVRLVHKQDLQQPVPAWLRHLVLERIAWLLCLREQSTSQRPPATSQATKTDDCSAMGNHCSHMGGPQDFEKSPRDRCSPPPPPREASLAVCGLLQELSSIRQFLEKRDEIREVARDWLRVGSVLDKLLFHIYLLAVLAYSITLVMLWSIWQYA

Row | SMILES | pKa [1] | logD [2] | Ki [3] | Ki [5] | also measured
1 | CC1NC(N)=Nc2ccccc21 (configuration not stated) | 10.5 | -1.4 |  |  | 
2 | COc1c(Cl)ccc2c1C(C)NC(NCC(F)F)=N2 (configuration not stated) | 8.9 | 1.5 | 0.0222 µM | 0.0176 µM | Ki [4]: 0.348 µM; Selectivity ratio [6]: > 30; Ki [7]: 1.81 µM; Selectivity ratio [8]: > 30; Ki [9]: 0.233 µM; Selectivity ratio [10]: > 30
3 | C[C@H]1NC(NCC(F)F)=Nc2ccc(Cl)c(Cl)c21 | 8.5 | 2.7 | 0.504 µM | 1.7 µM | Ki [4]: 0.612 µM; Ki [7]: > 10 µM; Ki [9]: 0.238 µM
4 | C[C@@H]1NC(NCC(F)F)=Nc2cccc(Cl)c21 |  |  | 0.0068 µM | 0.0248 µM | Ki [11]: 0.056 µM; Ki [12]: 0.0029 µM; Ki [13]: 1.44 µM; Ki [14]: 0.491 µM; Ki [15]: 0.352 µM; Ki [16]: 4.48 µM
5 | CCCOCCNC1=Nc2ccccc2C(C)N1 (configuration not stated) |  | 0.1 | 0.241 µM |  | 
6 | CC1NC(NCC(F)(F)F)=Nc2ccccc21 (configuration not stated) | 9.2 | 0.5 | 0.488 µM |  | 
7 | C[C@@H]1NC(N)=Nc2cccc(Cl)c21 |  |  | 0.0016 µM | 0.006 µM | Ki [11]: 0.0952 µM; Ki [12]: 0.0013 µM; Ki [13]: 1.1 µM; Ki [14]: 0.257 µM; Ki [17]: 1.06 µM; Ki [15]: 0.055 µM; Ki [16]: 1.03 µM
8 | CC(C)Oc1cccc2c1N=C(NCC(F)F)NC2C (configuration not stated) | 10.2 | 0.1 | 0.0222 µM | 0.0042 µM | Ki [4]: 0.24 µM; Selectivity ratio [6]: > 30; Ki [7]: 0.082 µM; Selectivity ratio [8]: > 30; Ki [9]: 2.15 µM; Selectivity ratio [10]: > 30

More lines, main results first:

Row | pKa [1] | logD [2] | Ki [3] | Ki [5] | SMILES | also measured
9 | 9.7 | -0.2 | 0.087 µM |  | CC1NC(NCC(F)F)=Nc2ccccc21 (configuration not stated) | 
10 |  | 1 | 0.037 µM |  | CC1NC(NCC2COc3ccccc3O2)=Nc2ccccc21 (configuration not stated) | 
11 | 10.7 | -0.3 | 0.189 µM |  | CCCCNC1=Nc2ccccc2C(C)N1 (configuration not stated) | 
12 | 10.7 | -0.8 | 0.153 µM |  | CCCNC1=Nc2ccccc2C(C)N1 (configuration not stated) | 
13 |  | -0.8 | 0.096 µM |  | CC1NC(NCC2COCCO2)=Nc2ccccc21 (configuration not stated) | 
14 | 10.6 | -0.6 | 0.103 µM |  | CNC1=Nc2ccccc2C(C)N1 (configuration not stated) | 
